Measured values taken from ChEMBL document CHEMBL1933064, “Synthesis and evaluation of potential inhibitors of human and Escherichia coli histidine triad nucleotide binding proteins” (Bioorg Med Chem Lett, 2012).
Activity calls are given as the source filed them. The rule behind the calls is not given here.

Key:
[1] = Non-competitive inhibition of Escherichia coli HinT using tryptamine 5'-adenosine phosphoramidate as substrate compound pre-incubated for 30 secs prior substrate addition measured for 2 mins by Dixon plot analysis
Method in brief: (§1)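 Phosphoramidase assay on fluorogenic tryptamine 5'-adenosine phosphoramidate (TpAd), ecHinT or hHint1 enzyme. Enzyme pre-incubated with inhibitor 30 s at 25 °C, then substrate added. Hydrolysis followed as fluorescence rise (excitation 280 nm, emission 360 nm) over 2 min. HEPES buffer pH 7.2, 25 °C; Ki derived from rates versus concentration.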

[2] = target: Adenosine 5'-monophosphoramidase HINT1 (Homo sapiens, UniProt P49773); assay: Non-competitive inhibition of human HinT1 using tryptamine 5'-adenosine phosphoramidate as substrate compound pre-incubated for 30 secs prior substrate addition measured for 2 mins by Dixon plot analysis; method in brief: as §1
Escherichia coli [3] = assay: Inhibition of HinT in Escherichia coli BW25113 assessed as impaired growth at 100 uM after 40 hrs in presence of D,L-alanine as sole carbon source
Escherichia coli [4] = assay: Growth inhibition of Escherichia coli BW25113 at 100 uM after 40 hrs in presence of glucose as sole carbon source; format: functional, organism-based

Ki [2] [µM]	inhibition (Escherichia coli [3])	SMILES	Ki [1] [µM]	growth inhibition (GI) (Escherichia coli [4])
715		Cc1cn([C@H]2C[C@H](N=[N+]=[N-])[C@@H](COC(=O)NCCc3c[nH]c4ccccc34)O2)c(=O)[nH]c1=O	565	
34	Active	Nc1nc2c(ncn2[C@@H]2O[C@H](COC(=O)NCCc3c[nH]c4ccccc34)[C@@H](O)[C@H]2O)c(=O)[nH]1	42	inactive
139	Active	Cc1cn([C@H]2C[C@H](N)[C@@H](COC(=O)NCCc3c[nH]c4ccccc34)O2)c(=O)[nH]c1=O	122	inactive
400		Nc1ncnc2c1ncn2[C@@H]1O[C@H](COC(=O)CCc2c[nH]c3ccccc23)[C@@H](O)[C@H]1O	375	
457		Nc1ncnc2c1ncn2[C@@H]1O[C@H](COC(=O)CCCc2c[nH]c3ccccc23)[C@@H](O)[C@H]1O	393	
103	Active	Nc1ncnc2c1ncn2[C@@H]1O[C@H](COC(=O)NCCc2c[nH]c3ccccc23)[C@@H](O)[C@H]1O	73	inactive
